Assay results published in publication PMC12444810 (Chemmedchem, 2025).
Non-standard residues stand in square brackets, D forms with d. Residues, ends and D or L forms follow the SMILES beside them. *: point of attachment. Phe(4-F) = N[C@@H](Cc1ccc(F)cc1)C(=O)O; Cbz = O=C(OCc1ccccc1)*

Tests used:
[1] = system: MeV‐F; settings: cited from earlier work; for IC50: reported value
[2] = PAMPA passive membrane permeability; format: in vitro ADME; settings: for passive membrane permeability, in words: 10 µM, 13 h incubation, triplicate
[3] = system: Vero/SLAM cells; experiment: CCK-8 cytotoxicity assay; format: cell-based; settings: CCK-8 assay, 100 µM, 24 h; result in words
[4] = target: T1, MeV‐F (Measles virus, UniProt Q786F3); experiment: Cell-to-cell fusion assay; format: cell-based; settings: 0.5 µM peptide, triplicate (Figure S2)
T1 sequence (Q786F3 113-550 limits assumed): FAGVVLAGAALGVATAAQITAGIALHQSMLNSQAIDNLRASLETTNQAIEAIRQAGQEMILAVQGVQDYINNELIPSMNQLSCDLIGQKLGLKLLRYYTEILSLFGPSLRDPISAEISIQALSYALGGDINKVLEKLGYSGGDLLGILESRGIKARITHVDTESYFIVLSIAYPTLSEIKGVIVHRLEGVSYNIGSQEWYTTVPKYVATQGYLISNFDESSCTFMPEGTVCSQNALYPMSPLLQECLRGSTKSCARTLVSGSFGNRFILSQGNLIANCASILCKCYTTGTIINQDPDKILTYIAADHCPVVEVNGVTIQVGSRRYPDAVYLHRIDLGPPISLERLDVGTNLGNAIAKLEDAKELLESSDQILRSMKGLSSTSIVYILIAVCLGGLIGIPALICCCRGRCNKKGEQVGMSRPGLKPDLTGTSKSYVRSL
T1 sequence (Q786F3 24-112 limits assumed): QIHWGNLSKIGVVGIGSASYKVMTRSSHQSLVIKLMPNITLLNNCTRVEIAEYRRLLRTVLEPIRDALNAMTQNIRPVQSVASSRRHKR
How it was run: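 Vero cells stably expressing human SLAM were transfected with plasmids encoding MeV‑F, MeV‑H and EGFP, then incubated with test compound for 24 h. Syncytium formation was judged by EGFP fluorescence imaging. Controls were cells without peptide and cells transfected with EGFP plasmid alone. Run in triplicate.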

[5] = system: EGFP‐recombinant MeV (MeV‐EGFP); experiment: Viral entry inhibition assay; format: cell-based, measles virus; settings: ratio of IC50 values in the viral entry inhibition assay
How it was run: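 Vero/hSLAM cells were infected with EGFP‑recombinant MeV in the presence of test compound for 1 h. Virus medium was removed and cells were kept 48 h in medium containing 100 µM of the parent fusion‑inhibitor peptide. Fluorescent infected cells were counted to give IC50, in triplicate. The ratio is taken against the parent peptide's IC50, measured under the same conditions.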

[6] = system: fusion protein of canine distemper virus; settings: cited from earlier work

| Compound | IC50 [1] [nM] | passive membrane permeability, in words [2] | cytotoxicity to Vero/SLAM cells [3] | inhibition of syncytia formation, comparison of the two compounds [4] | enhancement in inhibitory activity compared to FIP [5] [fold] | Papp at 13 h, 10 µM [2] [×10⁻⁶ cm/s] | inhibitory activity compared to the original FIP ([1]; authors' previous study) | inhibition of canine distemper virus fusion protein [6] |
| --- | --- | --- | --- | --- | --- | --- | --- | --- |
| N=C(N)NCCC[C@@H](NC(=O)[C@H](Cc1ccccc1)NC(=O)[C@@H](Cc1ccccc1)NC(=O)OCc1ccccc1)C(N)=O [FIP‐G3r‐NH2] (Cbz-[dF]-Phe-[dR]-NH2) | 210 | did not passively permeate the lipid membrane | did not exhibit cytotoxicity |  |  |  |  |  |
| NC(=O)CNC(=O)[C@H](Cc1ccc(F)cc1)NC(=O)[C@@H](Cc1ccccc1)NC(=O)OCc1ccccc1 [FIP‐F2pF‐NH2] (Cbz-[dF]-[Phe(4-F)]-Gly-NH2) |  |  | did not exhibit cytotoxicity | stronger inhibitor than FIP‐ZoF‐NH2 | 23 | 1.4 ± 0.1 |  |  |
| NC(=O)CNC(=O)[C@H](Cc1ccccc1)NC(=O)[C@@H](Cc1ccccc1)NC(=O)OCc1ccccc1 [FIP‐NH2] (Cbz-[dF]-Phe-Gly-NH2) |  |  |  |  |  | 1.2 ± 0.2 | slight improvement in inhibitory activity |  |
| O=C(O)CNC(=O)[C@H](Cc1ccccc1)NC(=O)[C@@H](Cc1ccccc1)NC(=O)OCc1ccccc1 [FIP] (Cbz-[dF]-Phe-Gly-OH) | 1300 | negligible level of permeability | did not exhibit cytotoxicity |  |  |  |  | does not inhibit |
